Screening results: PubChem BioAssay, several laboratories
An excerpt weighted towards active compounds, which were near 2% of everything screened.
Hep lipid drop – inhibitors of hepatocyte lipid droplet formation, primary screen, imaging, high-throughput imaging, BODIPY stain | AML12 mouse hepatocytes, oleate lipid droplets | inhibition, % at 6.5 µM | 240,000 compounds, 0.4% hits;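 active = lipid droplet intensity inhibited by at least 50%, with more than 500 cells counted; inconclusive = wells with under 300 cells, treated as cytotoxic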
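Material: mouse AML12 hepatocyte cell line, fixed after treatment; Timing: compound with oleate, overnight; Technique: high-content imaging of BODIPY-stained droplets and DAPI nuclei; Probe or stimulus: oleate, 100 µM final; Dosing: compound at 6.5 µM only.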
RBBP9 inh – human RBBP9 inhibitors, primary screen, biochemical, fluorescence polarization, FP-Rh probe, HTS; inhibition, % at 7.94 µM; AID 1515, 2009; 220,000 compounds, 0.2% hits; recombinant RBBP9; Serine hydrolase RBBP9 (Homo sapiens), O75884;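 active = inhibition above the campaign mean of all tested compounds plus 3 SD, cut at about 14% in these data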;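 also: plate controls were DMSO wells with RBBP9 for no effect and wells lacking RBBP9 protein for full effect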
Target sequence (O75884 whole entry, looked up): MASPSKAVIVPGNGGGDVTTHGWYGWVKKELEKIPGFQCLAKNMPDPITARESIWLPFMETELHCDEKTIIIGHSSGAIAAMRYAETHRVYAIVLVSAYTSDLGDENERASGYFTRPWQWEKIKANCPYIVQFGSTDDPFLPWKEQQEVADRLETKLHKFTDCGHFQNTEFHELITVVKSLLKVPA
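Test system: recombinant human RBBP9. Quantity: 2.5 µM RBBP9 dispensing solution, before mixing. Detection: FP readout at 525/598 nm. Reagent: Serine-hydrolase probe FP-Rh, 375 nM pre-mixing. Measure: % inhibition. Control set: DMSO-treated enzyme wells and wells lacking RBBP9. Buffer or medium: Tris-NaCl-Pluronic buffer, pH 8.0. Times: preincubation 30 min plus labeling 45 min at 25 °C.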
TNF death inh – inhibitors of TNF-alpha triggered necroptosis, primary screen, cell-based, Jurkat FADD-/-, single concentration; Jurkat FADD-/- TNF necroptosis rescue, ATP luminescence, 24 h; 0 = TNF only, 100 = no-TNF cells; AID 463075, 2010; 220,000 compounds, 0.068% hits; activation (protection from cell death), % at 10 µM;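 active = activation, meaning protection from cell death, of at least 50% relative to plate controls; inactive = activation below 50%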;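 also: necroptosis triggered by 40 ng/mL TNF-alpha added together with compound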
zVAD death inh – inhibitors of zVAD-triggered necroptosis, primary screen, L929 cells; L929 zVAD necroptosis rescue, ATP luminescence, 24 h; with zVAD 60 µM; 220,000 compounds, 0.38% hits; viability rescue, % at 10 µM; AID 1377, 2008;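 active = activation, scaled between plate controls, above about 75%, limit read from the data; inactive = activation under that limit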;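 also: 0% = zVAD with DMSO and 100% = DMSO alone without zVAD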
PfM18AAP inh – PfM18AAP inhibitors, malaria aminopeptidase, primary screen, biochemical, QFRET, recombinant enzyme. 290,000 compounds, 1.2% hits. H-Glu-NHMec fluorogenic cleavage. AID 1822, 2009. M18 aspartyl aminopeptidase (Plasmodium falciparum 3D7). inhibition, % at 7.35 µM;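 active = inhibition above the campaign mean inhibition over all tested compounds plus 3 SD, cut at about 28% in these data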;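 also: 0% = plate median of test compound wells and 100% = 2 mM ZnCl2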
Tb hexokinase – Trypanosoma brucei hexokinase 1 inhibitors, primary screen, biochemical, G6PDH-coupled NADH absorbance, MLSCN library. hexokinase 1 [Trypanosoma brucei]. recombinant TbHK1, G6PDH-coupled NADH A340. inhibition, % at 10 µM. 220,000 compounds, 0.11% hits. AID 1430, 2008;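 active = inhibition of 50% or more in the single-dose primary screen; inactive = inhibition below 50%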
zVAD death conf – inhibitors of zVAD-triggered necroptosis in L929, confirmation, L929 cells, duplicate runs; shares compounds with zVAD death inh; L929 zVAD-induced necroptosis rescue, ATP luminescence, 24 h; activation (protection from necroptosis), % at 10 µM; 760 compounds, 16% hits; AID 463117, 2010;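 active = mean protection from necroptosis of at least 50% over duplicate tests; inactive = mean protection below 50%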;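 also: 0% = cells with zVAD alone and 100% = vehicle cells without zVAD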
* = called active by the depositor.

Screening N#C/C(=C\C=C\c1ccccc1[N+](=O)[O-])C(=O)NC1CCCCC1 returned Hep lipid drop -28, RBBP9 inh 3, TNF death inh -2, zVAD death inh 75*, PfM18AAP inh -11, Tb hexokinase -17 and zVAD death conf 0.
`CC1CC(OC(=O)CN2CCCCC2)CC(C)(C)C1` (stereo unspecified) gave Hep lipid drop 0, RBBP9 inh -2, TNF death inh 1, zVAD death inh 1, PfM18AAP inh 9 and Tb hexokinase 0.
Fc1ccc(-c2cnn3c(-c4ccncc4)ccnc23)cc1 was read as Hep lipid drop -10, RBBP9 inh 2, TNF death inh -5, zVAD death inh 21, PfM18AAP inh -8 and Tb hexokinase -5.
For CCCCOc1ccc(/C=C/C2=CC(C)(C)NC(=S)N2)cc1OCC the results were Hep lipid drop -15, RBBP9 inh -10, TNF death inh -10, zVAD death inh -1, PfM18AAP inh -16 and Tb hexokinase 2.
Screening Cc1ccc(CNC(=O)c2cc3cc(Br)ccc3oc2=N)cc1 returned Hep lipid drop -5 and PfM18AAP inh 0.
Screening Cc1ccsc1C(C(=O)NC(C)(C)C)N(Cc1ccco1)C(=O)c1csnn1 (stereo unspecified) returned Hep lipid drop 5 and PfM18AAP inh 6.
`COc1ccccc1CN1C(=O)C2CC=CCC2C1=O` (stereo unspecified) gave RBBP9 inh -12, TNF death inh 1, zVAD death inh 0, PfM18AAP inh 5 and Tb hexokinase 0.
Screening Cc1c(C(=O)Nc2ccc(-c3nnc4n3CCCCC4)cc2)oc2ccc(Br)cc12 returned Hep lipid drop -2, RBBP9 inh -10, TNF death inh 4, zVAD death inh 2, PfM18AAP inh 4 and Tb hexokinase -18.
C=CCc1cccc(/C=N/NC(=O)CNc2ccccc2)c1O was read as Hep lipid drop -7, RBBP9 inh -1, TNF death inh -13, zVAD death inh 1, PfM18AAP inh 0 and Tb hexokinase -10.
`Cc1nc2c3ccccc3nc(NNC(=O)CCC(=O)NCCN3CCN(c4ccccc4)CC3)n2n1` gave Hep lipid drop -5 and PfM18AAP inh 11.
`Cc1cc(C2C(C#N)=C(N)OC3=C2C(=O)CCC3)c(C)s1` (stereo unspecified) gave Hep lipid drop 21, RBBP9 inh -10, TNF death inh -1, zVAD death inh 1, PfM18AAP inh 6 and Tb hexokinase -13.
`O=C(CC1Sc2ccccc2NC1=O)NCc1ccc(Cl)cc1` (stereo unspecified) gave Hep lipid drop -10, RBBP9 inh -3, TNF death inh 0, zVAD death inh 1, PfM18AAP inh -2 and Tb hexokinase 8.
Screening Cc1c(C#N)c(N)nc(Cl)c1C#N returned Hep lipid drop 1, RBBP9 inh 0, TNF death inh -2, zVAD death inh -1, PfM18AAP inh -5 and Tb hexokinase -8.
CCN=C1S/C(=C\c2ccc(O)c(OCC)c2)C(=O)N1CC was read as Hep lipid drop 2, RBBP9 inh -3, TNF death inh 0, zVAD death inh 28, PfM18AAP inh 5 and Tb hexokinase -13.
Screening O=C(NNS(=O)(=O)c1ccc(Br)cc1)c1ccccc1-n1cccc1 returned Hep lipid drop 0 and PfM18AAP inh -3.
For Cc1ccc(C)c(C2=NNC(=NCc3ccccc3)SC2)c1 the results were Hep lipid drop 25, RBBP9 inh -12, TNF death inh 95*, zVAD death inh 77*, PfM18AAP inh 2, Tb hexokinase -11 and zVAD death conf 25.
For COc1ccc(Nc2nnc(-c3ccc(O)cc3)c3ccccc23)cc1C(N)=O the results were Hep lipid drop -9, RBBP9 inh -2, TNF death inh -2, zVAD death inh 82*, PfM18AAP inh 5, Tb hexokinase -16 and zVAD death conf 7.
Screening Cc1c(Cl)cccc1NC(=O)Cn1cccc1 returned RBBP9 inh -4, TNF death inh 4, zVAD death inh 0, PfM18AAP inh 4 and Tb hexokinase 6.
For CC1=C(C#N)C(NC(=O)c2cccc(Cl)c2)(C(F)(F)F)C(=O)N1 (stereo unspecified) the results were Hep lipid drop -1, RBBP9 inh -2, TNF death inh 3, zVAD death inh 0, PfM18AAP inh -6 and Tb hexokinase -5.
`Cc1ccc(NC(=O)CN2C(=O)S/C(=C/c3ccc(O)c([N+](=O)[O-])c3)C2=O)cc1C` gave Hep lipid drop 7, RBBP9 inh 5, TNF death inh 2, zVAD death inh 86*, PfM18AAP inh 0, Tb hexokinase 23 and zVAD death conf 2.
Screening Cc1ccc(NC(=S)NNC(=S)Nc2cccc(C(F)(F)F)c2)cc1 returned Hep lipid drop 10, RBBP9 inh -3, TNF death inh 6, zVAD death inh 76*, PfM18AAP inh 28, Tb hexokinase -14 and zVAD death conf 5.
Cc1cc(=O)oc2cc(NC(=O)Cc3ccccc3[N+](=O)[O-])ccc12 was read as Hep lipid drop 4 and PfM18AAP inh -3.
O=C(CSC1=NCCN1)NC12CC3CC(CC(C3)C1)C2 was read as RBBP9 inh -7, TNF death inh -8, zVAD death inh 85*, PfM18AAP inh -1, Tb hexokinase 7 and zVAD death conf 2.
O=S(=O)(NCc1cccs1)c1ccc(Br)cc1 was read as Hep lipid drop -1 and PfM18AAP inh 6.
`COc1ccc(-c2nnc3sc(C4CCCCC4)nn23)cc1OC` gave Hep lipid drop 14, RBBP9 inh -3, TNF death inh -3, zVAD death inh 76*, PfM18AAP inh -3, Tb hexokinase -2 and zVAD death conf 1.
Screening Cc1ccc(CC2SC(N)=NC2=O)cc1 (stereo unspecified) returned Hep lipid drop 7, RBBP9 inh -5, TNF death inh 3, zVAD death inh 83*, PfM18AAP inh -3, Tb hexokinase -1 and zVAD death conf 3.
For COc1cc(CO)ccc1OCC(=O)Nc1ccc(Br)cc1 the results were Hep lipid drop -9, RBBP9 inh -2, TNF death inh 1, zVAD death inh 76*, PfM18AAP inh -1, Tb hexokinase -2 and zVAD death conf 0.
`C(=N/Nc1nccs1)/c1cccnc1` gave Hep lipid drop 16, RBBP9 inh -7, TNF death inh 7, zVAD death inh 78*, PfM18AAP inh 17, Tb hexokinase -27 and zVAD death conf 4.
